From ChEMBL document CHEMBL1147105, “In vitro and in vivo activities of PD 0305970 and PD 0326448, new bacterial gyrase/topoisomerase inhibitors with potent antibacterial activities versus multidrug-resistant gram-positive and fastidious organism groups” (2007)
Values after ≈ are worked out from the molar mass of the structure shown.

What was measured:
Streptococcus mitis = assay: Antibacterial activity against Streptococcus mitis; type: functional
Procedure, shortened: (§1)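 Broth microdilution MIC following CLSI guidelines, in cation-adjusted Mueller-Hinton broth with 3% lysed horse blood. Plates incubated at 35°C. Clinical isolates and reference strains, with identity confirmed by standard microbiological methods.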

[1] = test system: Fusobacterium necrophorum; assay: Antibacterial activity against Fusobacterium necrophorum; type: functional
Procedure, shortened: (§2)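 Anaerobic broth microdilution MIC following CLSI guidelines, in supplemented Brucella broth. Run in an anaerobe chamber under 5% CO2, 5% H2 and 90% N2 at 35°C, and read after 48 h. Reported as MIC range, MIC50 and MIC90.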

Streptococcus pyogenes = assay: Antibacterial activity against Streptococcus pyogenes; type: functional; procedure, shortened: as §1
Enterococcus faecium [2] = assay: Antibacterial activity against VanA-resistant Enterococcus faecium; type: functional
Procedure, shortened: (§3)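 Broth microdilution MIC per CLSI guidelines, incubated at 35°C. Cation-adjusted Mueller-Hinton broth for nonfastidious organisms and staphylococci. Streptococci tested in the same broth with 3% lysed horse blood. Anaerobes tested in supplemented Brucella broth inside an anaerobe chamber (5% CO2, 5% H2, 90% N2), read after 48 h. Strains were mainly recent clinical isolates with confirmed identity.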

Acinetobacter sp. = assay: Antibacterial activity against Acinetobacter sp.; type: functional
Procedure, shortened: (§4)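 Broth microdilution MIC following CLSI guidelines, in cation-adjusted Mueller-Hinton broth, incubated at 35°C. Recent clinical isolates and reference strains, with identity confirmed by automated and standard microbiological methods. Results reported as MIC range, MIC50 and MIC90.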

Shigella dysenteriae = assay: Antibacterial activity against Shigella dysenteriae; type: functional
Haemophilus influenzae [3] = assay: Antibacterial activity against beta-lactamase positive Haemophilus influenzae; type: functional
Procedure, shortened: (§5)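 Broth microdilution MIC following CLSI guidelines, in Haemophilus test medium at 35°C.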

Streptococcus sanguinis = assay: Antibacterial activity against Streptococcus sanguis; type: functional; procedure, shortened: as §1
Fusobacterium sp. = assay: Antibacterial activity against Fusobacterium sp.; type: functional; procedure, shortened: as §2
Neisseria gonorrhoeae = assay: Antibacterial activity against Neisseria gonorrhoeae; type: functional
Procedure, shortened: (§6)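 MIC by broth microdilution in gonococcal broth, incubated at 35°C in 5% CO2. Reported as MIC range, MIC50 and MIC90.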

Legionella pneumophila = assay: Antibacterial activity against Legionella pneumophila; type: functional
Procedure, shortened: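 Broth microdilution MIC per CLSI guidelines, run in buffered yeast extract α-ketoglutarate broth at 35°C and read after 48 h.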

Shigella flexneri = assay: Antibacterial activity against Shigella flexneri; type: functional; procedure, shortened: as §4
Streptococcus pneumoniae [4] = assay: Antibacterial activity against penicillin-intermediate resistant Streptococcus pneumoniae; type: functional; procedure, shortened: as §3
Serratia marcescens = assay: Antibacterial activity against Serratia marcescens; type: functional; procedure, shortened: as §4
Streptococcus pneumoniae [5] = assay: Antibacterial activity against levofloxacin-resistant Streptococcus pneumoniae; type: functional; procedure, shortened: as §3
Corynebacterium jeikeium = assay: Antibacterial activity against Corynebacterium jeikeium; type: functional
Procedure, shortened: (§7)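 Broth microdilution MIC following CLSI guidelines, in cation-adjusted Mueller-Hinton broth containing 3% lysed horse blood, incubated at 35°C. Clinical isolates with identity confirmed. Reported as MIC range, MIC50 and MIC90.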

Enterococcus faecalis [6] = assay: Antibacterial activity against VanB-resistant Enterococcus faecalis; type: functional; procedure, shortened: as §3
[7] = test system: Prevotella melaninogenica; assay: Antibacterial activity against Prevotella melaninogenica; type: functional; procedure, shortened: as §2
Bacteroides ovatus = assay: Antibacterial activity against Bacteroides ovatus; type: functional; procedure, shortened: as §2
Cutibacterium acnes = assay: Antibacterial activity against Propionibacterium acnes; type: functional
Streptococcus pneumoniae [8] = assay: Antibacterial activity against penicillin-resistant Streptococcus pneumoniae; type: functional; procedure, shortened: as §3
Prevotella sp. = assay: Antibacterial activity against Prevotella sp.; type: functional; procedure, shortened: as §2
Enterococcus faecalis [9] = assay: Antibacterial activity against VanA-resistant Enterococcus faecalis; type: functional; procedure, shortened: as §3
Enterococcus faecalis [10] = assay: Antibacterial activity against Enterococcus faecalis; type: functional; procedure, shortened: as §3
Shigella sonnei = assay: Antibacterial activity against Shigella sonnei; type: functional; procedure, shortened: as §4
Haemophilus influenzae [11] = assay: Antibacterial activity against beta-lactamase negative Haemophilus influenzae; type: functional; procedure, shortened: as §5
Burkholderia cepacia = assay: Antibacterial activity against Burkholderia cepacia; type: functional; procedure, shortened: as §4
Proteus mirabilis = assay: Antibacterial activity against Proteus mirabilis; type: functional; procedure, shortened: as §4
[12] = test system: Staphylococcus haemolyticus; assay: Antibacterial activity against Staphylococcus haemolyticus; type: functional; procedure, shortened: as §7
Enterococcus gallinarum = assay: Antibacterial activity against Enterococcus gallinarum; type: functional
[13] = test system: Peptoniphilus asaccharolyticus; assay: Antibacterial activity against Peptostreptococcus asaccharolyticus; type: functional; procedure, shortened: as §2
Prevotella corporis = assay: Antibacterial activity against Prevotella corporis; type: functional; procedure, shortened: as §2
Salmonella enteritidis = assay: Antibacterial activity against Salmonella enterica serovar Enteritidis; type: functional, Salmonella enterica subsp. enterica serovar Enteritidis; procedure, shortened: as §4
Neisseria meningitidis = assay: Antibacterial activity against Neisseria meningitidis; type: functional; procedure, shortened: as §6
[14] = test system: Stenotrophomonas maltophilia; assay: Antibacterial activity against Stenotrophomonas maltophilia; type: functional; procedure, shortened: as §4
Enterococcus faecium [15] = assay: Antibacterial activity against Enterococcus faecium; type: functional; procedure, shortened: as §3
Listeria monocytogenes = assay: Antibacterial activity against Listeria monocytogenes; type: functional; procedure, shortened: as §7
Pseudomonas aeruginosa = assay: Antibacterial activity against Pseudomonas aeruginosa; type: functional; procedure, shortened: as §4
[16] = test system: Enterococcus casseliflavus; assay: Antibacterial activity against Enterococcus casseliflavus; type: functional
Finegoldia magna = assay: Antibacterial activity against Peptostreptococcus magnus; type: functional; procedure, shortened: as §2
Staphylococcus warneri = assay: Antibacterial activity against Staphylococcus warneri; type: functional; procedure, shortened: as §4
Prevotella bivia = assay: Antibacterial activity against Prevotella bivia; type: functional; procedure, shortened: as §2
Prevotella buccae = assay: Antibacterial activity against Prevotella buccae; type: functional; settings: Segatella buccae; procedure, shortened: as §2
Klebsiella pneumoniae = assay: Antibacterial activity against Klebsiella pneumoniae; type: functional; procedure, shortened: as §4
Streptococcus viridans = assay: Antibacterial activity against Streptococcus viridans; type: functional; procedure, shortened: as §1
Fusobacterium nucleatum = assay: Antibacterial activity against Fusobacterium nucleatum; type: functional; procedure, shortened: as §2
Staphylococcus aureus = assay: Antibacterial activity against vancomycin-intermediate Staphylococcus aureus; type: functional; procedure, shortened: as §3
Enterococcus faecalis [17] = assay: Antibacterial activity against beta-lactamase positive Enterococcus faecalis; type: functional
Procedure, shortened: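 MIC by CLSI broth microdilution for nonfastidious organisms, in cation-adjusted Mueller-Hinton broth incubated at 35°C.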

Moraxella catarrhalis = assay: Antibacterial activity against beta-lactamase negative Moraxella catarrhalis; type: functional

## COc1c(N2CCNC(C)C2)c(F)cc2c(=O)c(C(=O)O)cn(C3CC3)c12 (centres undefined) [GATIFLOXACIN]
Streptococcus mitis
  MIC50: 0.5 µg/mL (≈ 1.33 µM)
  MIC90: 0.5 µg/mL (≈ 1.33 µM)
[1]
  MIC: 0.015 µg/mL (≈ 0.04 µM)
Streptococcus pyogenes
  MIC50: 0.25 µg/mL (≈ 0.666 µM)
  MIC90: 0.5 µg/mL (≈ 1.33 µM)
Enterococcus faecium [2]
  MIC50: 32 µg/mL (≈ 85.2 µM)
  MIC90: 64 µg/mL (≈ 170 µM)
Acinetobacter sp.
  MIC50: 0.03 µg/mL (≈ 0.0799 µM)
  MIC90: 16 µg/mL (≈ 42.6 µM)
Shigella dysenteriae
  MIC50: 0.03 µg/mL (≈ 0.0799 µM)
  MIC90: 0.06 µg/mL (≈ 0.16 µM)
Haemophilus influenzae [3]
  MIC50: 0.015 µg/mL (≈ 0.04 µM)
  MIC90: 0.015 µg/mL (≈ 0.04 µM)
Streptococcus sanguinis
  MIC50: 0.5 µg/mL (≈ 1.33 µM)
  MIC90: 0.5 µg/mL (≈ 1.33 µM)
Fusobacterium sp.
  MIC: 0.015 µg/mL (≈ 0.04 µM)
Neisseria gonorrhoeae
  MIC50: 0.004 µg/mL (≈ 0.0107 µM)
  MIC90: 0.008 µg/mL (≈ 0.0213 µM)
Legionella pneumophila
  MIC50: 0.008 µg/mL (≈ 0.0213 µM)
  MIC90: 0.008 µg/mL (≈ 0.0213 µM)
Shigella flexneri
  MIC50: 0.03 µg/mL (≈ 0.0799 µM)
  MIC90: 0.06 µg/mL (≈ 0.16 µM)
Streptococcus pneumoniae [4]
  MIC50: 0.25 µg/mL (≈ 0.666 µM)
  MIC90: 0.5 µg/mL (≈ 1.33 µM)
Serratia marcescens
  MIC50: 0.25 µg/mL (≈ 0.666 µM)
  MIC90: 4 µg/mL (≈ 10.7 µM)
Streptococcus pneumoniae [5]
  MIC50: 4 µg/mL (≈ 10.7 µM)
  MIC90: 4 µg/mL (≈ 10.7 µM)
Corynebacterium jeikeium
  MIC50: 0.125 µg/mL (≈ 0.333 µM)
  MIC90: 0.5 µg/mL (≈ 1.33 µM)
Enterococcus faecalis [6]
  MIC50: 8 µg/mL (≈ 21.3 µM)
  MIC90: 16 µg/mL (≈ 42.6 µM)
[7]
  MIC50: 0.25 µg/mL (≈ 0.666 µM)
  MIC90: 0.5 µg/mL (≈ 1.33 µM)
Bacteroides ovatus
  MIC50: 4 µg/mL (≈ 10.7 µM)
  MIC90: 16 µg/mL (≈ 42.6 µM)
Cutibacterium acnes
  MIC50: 1 µg/mL (≈ 2.66 µM)
  MIC90: 8 µg/mL (≈ 21.3 µM)
Streptococcus pneumoniae [8]
  MIC50: 0.25 µg/mL (≈ 0.666 µM)
  MIC90: 1 µg/mL (≈ 2.66 µM)
Prevotella sp.
  MIC50: 0.25 µg/mL (≈ 0.666 µM)
  MIC90: 0.5 µg/mL (≈ 1.33 µM)
Enterococcus faecalis [9]
  MIC: 8 µg/mL (≈ 21.3 µM)
Enterococcus faecalis [10]
  MIC50: 8 µg/mL (≈ 21.3 µM)
  MIC90: 16 µg/mL (≈ 42.6 µM)
Shigella sonnei
  MIC50: 0.03 µg/mL (≈ 0.0799 µM)
  MIC90: 0.06 µg/mL (≈ 0.16 µM)
Haemophilus influenzae [11]
  MIC50: 0.008 µg/mL (≈ 0.0213 µM)
  MIC90: 0.015 µg/mL (≈ 0.04 µM)
Burkholderia cepacia
  MIC50: 4 µg/mL (≈ 10.7 µM)
  MIC90: 16 µg/mL (≈ 42.6 µM)
Proteus mirabilis
  MIC50: 0.25 µg/mL (≈ 0.666 µM)
  MIC90: 4 µg/mL (≈ 10.7 µM)
[12]
  MIC50: 0.125 µg/mL (≈ 0.333 µM)
  MIC90: 4 µg/mL (≈ 10.7 µM)
Enterococcus gallinarum
  MIC50: 0.5 µg/mL (≈ 1.33 µM)
  MIC90: 1 µg/mL (≈ 2.66 µM)
[13]
  MIC: 0.06 µg/mL (≈ 0.16 µM)
Prevotella corporis
  MIC50: 0.25 µg/mL (≈ 0.666 µM)
  MIC90: 0.5 µg/mL (≈ 1.33 µM)
Salmonella enteritidis
  MIC50: 0.03 µg/mL (≈ 0.0799 µM)
  MIC90: 0.06 µg/mL (≈ 0.16 µM)
Neisseria meningitidis
  MIC50: 0.004 µg/mL (≈ 0.0107 µM)
  MIC90: 0.008 µg/mL (≈ 0.0213 µM)
[14]
  MIC50: 1 µg/mL (≈ 2.66 µM)
  MIC90: 8 µg/mL (≈ 21.3 µM)
Enterococcus faecium [15]
  MIC50: 8 µg/mL (≈ 21.3 µM)
  MIC90: 64 µg/mL (≈ 170 µM)
Listeria monocytogenes
  MIC50: 0.5 µg/mL (≈ 1.33 µM)
  MIC90: 1 µg/mL (≈ 2.66 µM)
Pseudomonas aeruginosa
  MIC50: 1 µg/mL (≈ 2.66 µM)
  MIC90: 64 µg/mL (≈ 170 µM)
[16]
  MIC50: 0.5 µg/mL (≈ 1.33 µM)
  MIC90: 1 µg/mL (≈ 2.66 µM)
Finegoldia magna
  MIC: 0.06 µg/mL (≈ 0.16 µM)
Staphylococcus warneri
  MIC: 0.125 µg/mL (≈ 0.333 µM)
Prevotella bivia
  MIC50: 0.25 µg/mL (≈ 0.666 µM)
  MIC90: 0.5 µg/mL (≈ 1.33 µM)
Prevotella buccae
  MIC50: 0.25 µg/mL (≈ 0.666 µM)
  MIC90: 0.5 µg/mL (≈ 1.33 µM)
Klebsiella pneumoniae
  MIC50: 0.06 µg/mL (≈ 0.16 µM)
  MIC90: 0.5 µg/mL (≈ 1.33 µM)
Streptococcus viridans
  MIC50: 0.5 µg/mL (≈ 1.33 µM)
  MIC90: 0.5 µg/mL (≈ 1.33 µM)
Fusobacterium nucleatum
  MIC: 0.015 µg/mL (≈ 0.04 µM)
Staphylococcus aureus
  MIC: 8 µg/mL (≈ 21.3 µM)
Enterococcus faecalis [17]
  MIC: 0.25 µg/mL (≈ 0.666 µM)
Moraxella catarrhalis
  MIC50: 0.06 µg/mL (≈ 0.16 µM)
  MIC90: 0.06 µg/mL (≈ 0.16 µM)
